Experimental data pooled from the literature.
Compare with care: the assays were run in different laboratories.
Target: MAP/microtubule affinity-regulating kinase 3 (MARK3, Homo sapiens, UniProt P27448)
Observed: enzyme activity
Action: inhibitor

SMILES	assay	setting	remaining activity
COc1cc(Nc2cnc(C#N)c(O[C@H](C)CN(C)C)n2)ncc1-c1cnn(C)c1	radiometric	1 µM	98%
NS(=O)(=O)c1ccc(CNc2nc(Nc3cccc(NC(=O)N4CCCC4)c3)ncc2C2CC2)cc1	radiometric	1 µM	112%
Cn1c(=O)n(-c2ccc(C(C)(C)C#N)cc2)c2c3cc(-c4cnc5ccccc5c4)ccc3ncc21		10 µM	100%
Cc1nn(CC(F)(F)F)cc1Nc1ncc(Br)c(NCc2ccc(S(N)(=O)=O)cc2)n1	radiometric	1 µM	105%
FC(F)c1nc2ccccc2n1-c1nc(N2CCOCC2)nc(N2CCOCC2)n1		10 µM	94%
Brc1cnc(Nc2cccc(CN3CCOCC3)c2)nc1NCCc1c[nH]cn1	radiometric	1 µM	16%
CC(C)(O)[C@H]1CC[C@H](Nc2ccc3ncc(-c4cccc(C(F)(F)F)c4)n3n2)CC1		1 µM	101%
Cc1sc(C(=O)NC2COC2)cc1-n1cc(NC(=O)Nc2c(F)cccc2Cl)cn1		10 µM	102%
NS(=O)(=O)c1ccc(CNc2nc(Nc3cccc(CN4CCOCC4)c3)ncc2Br)cc1	radiometric	1 µM	68%
CC(C)(C)C(=O)c1sc(NC2CCCCC2)nc1N		10 µM	112%
CC(C)(C)c1nc(-c2cccc(NS(=O)(=O)c3c(F)cccc3F)c2F)c(-c2ccnc(N)n2)s1	radiometric	1 µM	96%
COc1cc(Cl)c(C(=O)N[C@@H](CN[C@H]2CC[C@@H](N)CC2)Cc2ccc(C#N)cc2)cc1-c1ccc(CN[C@H](C)c2ccc(C)cc2)o1		1 µM	98%
CC(C)(C)c1nc2c(s1)c1nc(N)ncc1c1ccc(NS(=O)(=O)c3c(F)cccc3F)c(F)c12	radiometric	1 µM	99%
O=C(Nc1cnn(-c2csc(C(=O)NC3COC3)c2)c1)Nc1c(F)cccc1Cl		5 µM	99.3%
NS(=O)(=O)c1ccc(CNc2ccnc(Nc3cccc(NC(=O)N4CCCC4)c3)n2)cc1	radiometric	1 µM	115%
Cc1ccc(C(=O)Nc2ccc(CN3CCN(C)CC3)c(C(F)(F)F)c2)cc1C#Cc1cnc2cccnn12		23.5 nM	83%
Nc1nc(NC2CCCCC2)sc1C(=O)c1ccccc1		10 µM	100%
